Assay results of several laboratories.
Lines come from different studies, so protocols differ.
PIK3CA M1043I: Phosphatidylinositol 4,5-bisphosphate 3-kinase catalytic subunit alpha isoform (PIK3CA, Homo sapiens, UniProt P42336, M1043I)
PIK3CA H1047L: Phosphatidylinositol 4,5-bisphosphate 3-kinase catalytic subunit alpha isoform (PIK3CA, Homo sapiens, UniProt P42336, H1047L)
PIK3CA: Phosphatidylinositol 4,5-bisphosphate 3-kinase catalytic subunit alpha isoform (PIK3CA, Homo sapiens, UniProt P42336)
PIK3CA E542K: Phosphatidylinositol 4,5-bisphosphate 3-kinase catalytic subunit alpha isoform (PIK3CA, Homo sapiens, UniProt P42336, E542K)
PIK3CA C420R: Phosphatidylinositol 4,5-bisphosphate 3-kinase catalytic subunit alpha isoform (PIK3CA, Homo sapiens, UniProt P42336, C420R)

| Structure (SMILES) | target | test | conditions | remaining binding [%] |
| --- | --- | --- | --- | --- |
| COc1ncc2cc3ccccc3nc2c1C#N | PIK3CA M1043I | cell-free assay, competition with immobilised ligand | 5 µM | 100 |
| CN(CCCC(F)(F)F)c1nccc(-c2cnn3ncccc23)n1 | PIK3CA M1043I | binding | 1 µM | 100 |
| Cc1cnc(Nc2ccc(C(=O)N3CCC(N4CCCC4)CC3)cc2)nc1-c1cc2ccccc2s1 | Phosphatidylinositol 4,5-bisphosphate 3-kinase catalytic subunit alpha isoform (PIK3CA, Homo sapiens, UniProt P42336, I800L) | binding, competition with immobilised ligand | 1 µM | 100 |
| CCN1CCN(Cc2ccc(C(=O)Nc3ccc(C)c(Oc4ccc5c(c4)CC(=O)N5)c3)cc2C(F)(F)F)CC1 | PIK3CA M1043I | binding, competition with immobilised ligand | 1 µM | 100 |
| Nc1ncc2c(n1)-c1c([nH]c3ccc(C#CC4CC4)cc13)CCCC2 | Phosphatidylinositol 4,5-bisphosphate 3-kinase catalytic subunit alpha isoform (PIK3CA, Homo sapiens, UniProt P42336, E545K) | binding, competition with immobilised ligand | 1 µM | 100 |
| C[C@@H]1CCN(c2nccc(-c3cnn4ncccc34)n2)C1 | PIK3CA H1047L | binding | 1 µM | 75 |
| O=C(c1ccc(Nc2nccc(-c3cc4ccccc4s3)n2)cc1)N1CCC(N2CCCC2)CC1 | PIK3CA | binding, competition with immobilised ligand | 1 µM | 100 |
| O=C(NS(=O)(=O)c1ccc(NCC2CCOCC2)c([N+](=O)[O-])c1)c1ccc(N2CCN(Cc3ccc(C(F)(F)F)cc3-c3ccc(Cl)cc3)CC2)cc1Oc1cnc2[nH]ccc2c1 | PIK3CA | cell-free assay, competition with immobilised ligand | 1 µM | 69 |
| C[C@@H](c1ccc(-n2cnc3c(N)ncnc32)cc1)N1CCc2nn(C)c(Cc3ccccc3)c2C1=O | PIK3CA | binding, competition with immobilised ligand | 0.1 µM | 82 |
| COc1cnc(Nc2cccc(S(N)(=O)=O)c2)nc1N1CCN(c2ccccc2)C(=O)C1 | PIK3CA E542K | binding, competition with immobilised ligand | 1 µM | 91 |
| O=C(NCC1CCOCC1)c1n[nH]cc1NC(=O)c1c(F)cccc1F | PIK3CA H1047L | binding, competition with immobilised ligand | 1 µM | 74 |
| F[C@@H]1CCN(c2nccc(-c3cnn4ncccc34)n2)C1 | PIK3CA C420R | binding | 1 µM | 90 |
| CCS(=O)(=O)c1cc2cc(C[C@](O)(CC(C)(C)c3ccc(F)cc3C(N)=O)C(F)(F)F)[nH]c2cn1 | PIK3CA H1047L | cell-free assay, competition with immobilised ligand | 1 µM | 96 |
| CC1CCCN1c1nccc(-c2cnn3ncccc23)n1 (stereo not shown) | PIK3CA C420R | binding | 1 µM | 72 |
| NS(=O)(=O)c1cc(NC(=O)Cc2ccccc2)ccc1Oc1cccc(Cl)c1 | Phosphatidylinositol 4,5-bisphosphate 3-kinase catalytic subunit alpha isoform (PIK3CA, Homo sapiens, UniProt P42336, E545A) | cell-free assay, competition with immobilised ligand | 1 µM | 69 |
| CN1CCN(c2ccc(Nc3nccc(-c4ccccc4)n3)cc2C(F)(F)F)CC1 | PIK3CA E542K | binding | 10 µM | 70 |
| O=C(O)c1cc(-c2ccc(C3CCNCC3)cc2)c2ccc(-c3ccc(C(F)(F)F)cc3)cc2c1 | PIK3CA M1043I | cell-free assay, competition with immobilised ligand | 1 µM | 100 |
| CN(C)c1nccc(-c2cnn3ncccc23)n1 | PIK3CA H1047L | binding | 1 µM | 73 |
| C[C@H](NC(=O)c1cnc2n1[C@](C)(Cc1ccc(C#N)cc1)C(=O)N2c1cc(Cl)c(F)c(Cl)c1)C(=O)NC1(c2ccccn2)CC1 | PIK3CA | cell-free assay, competition with immobilised ligand | 1 µM | 100 |
| N[C@@H]1CCN(c2nccc(-c3cnn4ncccc34)n2)C1 | PIK3CA | binding | 1 µM | 100 |
| CNC(=O)[C@@H]1CC[C@@H](n2c(-c3ccc4cnccc4c3)nc3ccc(C(=O)NCc4cccc(C(N)=O)c4)cc32)C1 | PIK3CA C420R | binding, competition with immobilised ligand | 1 µM | 90 |
| CC(=O)C1=C(C)N(c2cccc(C(F)(F)F)c2)C(=O)N[C@@H]1c1ccc(C#N)nc1 | PIK3CA H1047L | cell-free assay, competition with immobilised ligand | 1 µM | 69 |
